In ChEMBL document CHEMBL1138117, “Hybrid antibacterials. DNA polymerase-topoisomerase inhibitors” (J Med Chem, 2006):
≈ marks a conversion by molar mass, not a printed value.

How the values were obtained:
Enterococcus faecalis = assay: Antibacterial activity against Enterococcus faecalis 29212; format: functional
[1] = target: DNA polymerase III PolC-type (Bacillus subtilis (strain 168), UniProt P13267); assay: Binding affinity to Bacillus subtilis DNA polymerase3C
Procedure, shortened: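 Homogeneous recombinant B. subtilis pol IIIC was assayed in 96-well format on activated calf thymus DNA. Apparent Ki values were determined in a truncated assay lacking the competitor dGTP.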

Staphylococcus aureus [2] = assay: Antibacterial activity against methicillin resistant Staphylococcus aureus MRSA 1094; format: functional
Escherichia coli = assay: Antibacterial activity against Escherichia coli J53; format: functional
Enterococcus faecium [3] = assay: Antibacterial activity against Enterococcus faecium 19434; format: functional
Enterococcus faecium [4] = assay: Antibacterial activity against Vancomycin resistant Enterococcus faecium VRE 700802; format: functional
Bacillus subtilis = assay: Antibacterial activity against Bacillus subtilis BD54; format: functional
Mus musculus = assay: Effect on survival of mice after ip infection with Staphylococcus aureus Smith; format: functional
Procedure, shortened: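 Male Swiss-Webster mice (20–24 g) were given 10⁸ CFU of log-phase S. aureus Smith ip, grown in LB at 37 °C and washed in cold broth. A single iv tail-vein dose was given in DCP vehicle (10% DMA, 10% Cremophor EL in PBS, pH 9.5; 5 mL/kg) 15 min post-infection. Survival was scored at 72 h and ED50 derived.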

Staphylococcus aureus [5] = assay: Antibacterial activity against Staphylococcus aureus smith; format: functional
Staphylococcus aureus [6] = assay: Antibacterial activity against Staphylococcus aureus 25293; format: functional
[7] = test system: DNA gyrase (Bacillus subtilis); assay: Inhibition of Bacillus subtilis gyrase activity

Chain of DNA polymerase III PolC-type (P13267 whole entry, the tested form may be a part): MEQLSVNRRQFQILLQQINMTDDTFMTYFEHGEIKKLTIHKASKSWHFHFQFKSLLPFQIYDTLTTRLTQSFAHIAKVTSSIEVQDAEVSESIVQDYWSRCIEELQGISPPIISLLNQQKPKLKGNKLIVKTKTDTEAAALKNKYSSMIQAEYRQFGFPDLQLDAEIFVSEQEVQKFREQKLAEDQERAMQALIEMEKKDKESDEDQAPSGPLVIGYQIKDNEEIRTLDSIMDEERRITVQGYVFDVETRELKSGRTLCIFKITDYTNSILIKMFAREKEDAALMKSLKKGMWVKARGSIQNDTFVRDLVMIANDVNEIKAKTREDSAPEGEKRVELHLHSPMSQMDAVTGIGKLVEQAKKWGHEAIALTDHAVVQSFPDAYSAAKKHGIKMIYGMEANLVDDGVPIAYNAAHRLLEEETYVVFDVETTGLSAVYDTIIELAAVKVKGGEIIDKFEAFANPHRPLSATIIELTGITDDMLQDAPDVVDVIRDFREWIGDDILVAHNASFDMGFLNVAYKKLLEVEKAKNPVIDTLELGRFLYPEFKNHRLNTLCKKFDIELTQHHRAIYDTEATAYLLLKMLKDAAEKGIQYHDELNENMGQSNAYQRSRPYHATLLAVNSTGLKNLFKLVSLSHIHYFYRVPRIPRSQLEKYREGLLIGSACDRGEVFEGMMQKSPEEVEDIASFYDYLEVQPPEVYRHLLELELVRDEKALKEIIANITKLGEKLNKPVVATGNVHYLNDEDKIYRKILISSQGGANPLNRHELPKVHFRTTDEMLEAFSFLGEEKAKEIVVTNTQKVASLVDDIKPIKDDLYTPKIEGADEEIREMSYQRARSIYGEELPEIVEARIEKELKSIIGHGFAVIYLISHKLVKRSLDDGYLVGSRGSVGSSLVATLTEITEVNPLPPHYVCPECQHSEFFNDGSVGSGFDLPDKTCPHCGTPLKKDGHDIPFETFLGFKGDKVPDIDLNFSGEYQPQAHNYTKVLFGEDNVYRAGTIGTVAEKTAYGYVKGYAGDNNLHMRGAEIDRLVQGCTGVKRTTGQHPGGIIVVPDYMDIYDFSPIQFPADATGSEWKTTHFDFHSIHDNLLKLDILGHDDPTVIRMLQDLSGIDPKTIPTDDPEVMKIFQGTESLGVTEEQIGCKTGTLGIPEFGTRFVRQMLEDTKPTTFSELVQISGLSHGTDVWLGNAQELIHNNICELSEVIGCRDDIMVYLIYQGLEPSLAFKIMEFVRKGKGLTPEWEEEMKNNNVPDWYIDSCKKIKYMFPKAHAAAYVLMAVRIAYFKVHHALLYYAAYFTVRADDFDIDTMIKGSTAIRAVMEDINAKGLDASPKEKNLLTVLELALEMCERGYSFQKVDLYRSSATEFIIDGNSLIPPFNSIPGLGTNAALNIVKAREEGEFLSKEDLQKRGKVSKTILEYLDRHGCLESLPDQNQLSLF

SMILES | MIC (Enterococcus faecalis) [µg/mL] | Ki [1] | MIC (Staphylococcus aureus [2]) [µg/mL] | MIC (Escherichia coli) [µg/mL] | MIC (Enterococcus faecium [3]) [µg/mL] | MIC (Enterococcus faecium [4]) [µg/mL] | MIC (Bacillus subtilis) [µg/mL] | ED50 (Mus musculus) [mg/kg] | Ki ([1]; read-out: Ki) [nM] | MIC (Staphylococcus aureus [5]) [µg/mL] | MIC (Staphylococcus aureus [6]) [µg/mL] | IC50 [7] [µg/mL]
CCn1cc(C(=O)O)c(=O)c2cc(F)c(N3CCNCC3)cc21 [NORFLOXACIN] | 2.5 (≈ 7.83 µM) | Not Active | 40 (≈ 125 µM) | 1.25 (≈ 3.91 µM) | 10 (≈ 31.3 µM) | 80 (≈ 251 µM) | 0.313 (≈ 0.98 µM) | – | – | – | – | –
CCc1cc(Nc2cc(=O)n(CCCCN3CCN(c4c(F)cc5c(=O)c(C(=O)O)cn(C6CC6)c5c4F)CC3CO)c(=O)[nH]2)ccc1C (stereo not drawn) | 2.5 (≈ 3.68 µM) | – | 5 (≈ 7.37 µM) | > 40 | 2.5 (≈ 3.68 µM) | 2.5 (≈ 3.68 µM) | 0.625 (≈ 0.921 µM) | 35 | – | – | – | –
CCc1cc(Nc2cc(=O)n(CCCCN3CCN(c4cc5c(cc4F)c(=O)c(C(=O)O)cn5-c4ccc(F)cc4)CC3)c(=O)[nH]2)ccc1C | 0.625 (≈ 0.913 µM) | – | 2.5 (≈ 3.65 µM) | > 40 | 1.25 (≈ 1.83 µM) | 1.25 (≈ 1.83 µM) | 0.156 (≈ 0.228 µM) | – | 17 | 0.625 (≈ 0.913 µM) | 1.25 (≈ 1.83 µM) | –
CCc1cc(Nc2cc(=O)n(CCCCN3CCN(c4c(F)cc5c(=O)c(C(=O)O)cn(C6CC6)c5c4F)C[C@@H]3C)c(=O)[nH]2)ccc1C | 1.25 (≈ 1.89 µM) | – | – | 20 (≈ 30.2 µM) | 1.25 (≈ 1.89 µM) | 0.625 (≈ 0.943 µM) | – | 15 | 4 | – | 0.625 (≈ 0.943 µM) | 9.2 (≈ 13.9 µM)
CCc1cc(Nc2cc(=O)n(CCCCN3CCN(c4c(F)cc5c(=O)c(C(=O)O)cn(C6CC6)c5c4F)C[C@H]3C)c(=O)[nH]2)ccc1C | 1.25 (≈ 1.89 µM) | – | 1.25 (≈ 1.89 µM) | 5 (≈ 7.54 µM) | 2.5 (≈ 3.77 µM) | 1.25 (≈ 1.89 µM) | – | 20 | 7 | – | – | 11.7 (≈ 17.7 µM)
CCn1cc(C(=O)O)c(=O)c2ccc(C)nc21 [NALIDIXIC ACID] | – | – | – | – | – | – | – | – | – | – | – | 34.6 (≈ 149 µM)
CCc1cc(Nc2cc(=O)n(CCCCN3CCN(c4c(F)cc5c(=O)c(C(=O)O)cn(C6CC6)c5c4Cl)CC3)c(=O)[nH]2)ccc1C | 0.625 (≈ 0.94 µM) | – | 1.25 (≈ 1.88 µM) | 20 (≈ 30.1 µM) | 1.25 (≈ 1.88 µM) | 0.625 (≈ 0.94 µM) | 0.078 (≈ 0.117 µM) | – | 10 | 0.156 (≈ 0.235 µM) | 0.313 (≈ 0.471 µM) | –
CC(=O)NC[C@H]1CN(c2ccc(N3CCOCC3)c(F)c2)C(=O)O1 [LINEZOLID] | 1.25 (≈ 3.71 µM) | Not Active | 1.25 (≈ 3.71 µM) | > 80 | 2.5 (≈ 7.41 µM) | 1.25 (≈ 3.71 µM) | 0.625 (≈ 1.85 µM) | – | – | 2.5 (≈ 7.41 µM) | 1.25 (≈ 3.71 µM) | –
C[C@@H]1CN(c2c(F)c(N)c3c(=O)c(C(=O)O)cn(C4CC4)c3c2F)C[C@H](C)N1 [SPARFLOXACIN] | 5 (≈ 12.7 µM) | Not Active | 10 (≈ 25.5 µM) | < 0.078 | 1.25 (≈ 3.19 µM) | 80 (≈ 204 µM) | < 0.078 | – | – | < 0.078 | < 0.078 | 0.4 (≈ 1.02 µM)
CCc1cc(Nc2cc(=O)n(CCCCN3CCN(c4cc5c(cc4F)c(=O)c(C(=O)O)cn5C(C)(C)C)CC3)c(=O)[nH]2)ccc1C.Cl | 0.625 | – | 1.25 | > 40 | 1.25 | 1.25 | 0.313 | – | 13 | 0.625 | 0.625 | –
CCc1cc(Nc2cc(=O)n(CCCCN3CCN(c4c(F)cc5c(=O)c(C(=O)O)cn(C6CC6)c5c4OC)CC3)c(=O)[nH]2)ccc1C | 1.25 (≈ 1.89 µM) | – | 1.25 (≈ 1.89 µM) | > 40 | 1.25 (≈ 1.89 µM) | 0.625 (≈ 0.946 µM) | 0.156 (≈ 0.236 µM) | 25 | 14 | 0.313 (≈ 0.474 µM) | 0.625 (≈ 0.946 µM) | –
CCc1cc(Nc2cc(=O)n(CCCCCN3CC4OCCN(c5cc6c(cc5F)c(=O)c(C(=O)O)cn6C5CC5)C4C3)c(=O)[nH]2)ccc1C (stereo not drawn) | 5 (≈ 7.28 µM) | – | 5 (≈ 7.28 µM) | 40 (≈ 58.2 µM) | > 80 | 10 (≈ 14.6 µM) | 0.625 (≈ 0.91 µM) | – | 33 | 0.625 (≈ 0.91 µM) | 1.25 (≈ 1.82 µM) | –
CCc1cc(Nc2cc(=O)n(CCCCN3CCN(c4cc5c(cc4F)c(=O)c(C(=O)O)cn5C4CC4)C[C@@H]3C)c(=O)[nH]2)ccc1C | 0.625 (≈ 0.969 µM) | – | 1.25 (≈ 1.94 µM) | 40 (≈ 62 µM) | 1.25 (≈ 1.94 µM) | 0.625 (≈ 0.969 µM) | – | 30 | – | – | 1.25 (≈ 1.94 µM) | –
